Results as given in ChEMBL document CHEMBL1629563, “Pharmacokinetic and safety evaluation of BILR 355, a second-generation nonnucleoside reverse transcriptase inhibitor, in healthy volunteers” (Antimicrob Agents Chemother, 2008).

Legend:
Homo sapiens [1] = experiment: Toxicity in healthy human assessed as occurrence of maculopapular rash at 37.5 mg, po administered as single dose coadministered with 100 mg of ritonavir; assay type: organism-based; conditions: in vivo
[2] = Renal clearance in healthy human at 75 mg, po administered as single dose coadministered with 100 mg of ritonavir by high-pressure liquid chromatography-tandem mass spectrometry/mass spectrometry method; assay type: ADME, organism-based, Kidney; conditions: in vivo, read-out: CL_renal (converted)
[3] = AUC (0 to last) in healthy human at 62.5 mg, po administered as single dose coadministered with 100 mg of ritonavir; assay type: ADME, organism-based; parameters: dose 62.5 mg, time 0 - last, route oral; conditions: plasma
How it was run: (§1)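 Healthy male volunteers, fasted. Ritonavir 100 mg given 10 h before and again together with single oral BILR 355 in PEG solution. EDTA plasma sampled predose to 144 h. LC-MS/MS assay after protein precipitation. Noncompartmental analysis, AUC by linear up/log down trapezoidal rule; Vss = CL/F·(MRTp.o. − 1/Ka).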

Homo sapiens [4] = experiment: Toxicity in healthy human assessed as occurrence of vomiting at 75 mg, po administered as single dose relative to control; assay type: organism-based; conditions: in vivo
Homo sapiens [5] = experiment: Toxicity in healthy human assessed as occurrence of increase in alanine aminotransferase level at 12.5 mg, po administered as single dose relative to control; assay type: organism-based; conditions: in vivo
Homo sapiens [6] = experiment: Toxicity in healthy human assessed as occurrence of increase in alanine aminotransferase level at 25 mg, po administered as single dose relative to control; assay type: organism-based; conditions: in vivo
[7] = Renal clearance in healthy human at 100 mg, po administered as single dose by high-pressure liquid chromatography-tandem mass spectrometry/mass spectrometry method; assay type: ADME, organism-based, Kidney; conditions: in vivo, read-out: CL_renal (converted)
Homo sapiens [8] = experiment: Ratio of half life in human at 50 mg, po in presence of 100 mg of ritonavir to half life in human at 50 mg, po; assay type: ADME, organism-based; conditions: in vivo
[9] = Half life in healthy human at 12.5 mg, po administered as single dose coadministered with 100 mg of ritonavir; assay type: ADME, organism-based; conditions: in vivo
[10] = Half life in healthy human at 75 mg, po administered as single dose coadministered with 100 mg of ritonavir; assay type: ADME, organism-based; conditions: in vivo
Homo sapiens [11] = experiment: Toxicity in healthy human assessed as occurrence of flatulence at 1 mg, po administered as single dose relative to control; assay type: organism-based; conditions: in vivo
[12] = Apparent volume of distribution at steady state in healthy human at 5 mg, po administered as single dose; assay type: ADME, organism-based; conditions: in vivo, read-out: Vss/F
How it was run: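 Single fasting oral dose of BILR 355 in PEG solution with 200 ml tap water, given to healthy males. Standard breakfast came 60-90 min after the dose. EDTA plasma was sampled predose to 144 h, stored below −18°C and assayed by LC-MS/MS after protein precipitation. Noncompartmental analysis gave Vz/F. Vss/F = CL/F·(MRTp.o. − 1/Ka), with Ka from compartmental modelling.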

Homo sapiens [13] = experiment: Toxicity in high fat fed healthy human assessed as occurrence of aphthous stomatitis at 50 mg, po administered as single dose coadministered with 100 mg of ritonavir; assay type: organism-based; conditions: in vivo
[14] = Renal clearance in healthy human at 75 mg, po administered as single dose by high-pressure liquid chromatography-tandem mass spectrometry/mass spectrometry method; assay type: ADME, organism-based, Kidney; conditions: in vivo, read-out: CL_renal (converted)
[15] = Mean residence time in healthy human at 100 mg, po administered as single dose; assay type: ADME, organism-based; conditions: in vivo
[16] = Tmax in healthy human at 62.5 mg, po administered as single dose coadministered with 100 mg of ritonavir; assay type: ADME, organism-based; conditions: in vivo
[17] = AUC (0 to infinity) in healthy human at 5 mg, po administered as single dose; assay type: ADME, organism-based; parameters: dose 5 mg, route oral, time infinity; conditions: plasma
How it was run: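 Healthy male volunteers, six active plus two placebo per dose group, single oral dose in PEG solution with 200 ml water after overnight fast; breakfast 60 to 90 min post-dose. EDTA plasma sampled predose to 144 h. Assayed by validated LC-MS/MS after protein precipitation. Noncompartmental analysis, AUC by linear up/log down trapezoidal rule; Vss = CL/F·(MRTp.o. − 1/Ka).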

[18] = Apparent volume of distribution at steady state in healthy human at 75 mg, po administered as single dose coadministered with 100 mg of ritonavir; assay type: ADME, organism-based; conditions: in vivo, read-out: Vss/F
How it was run: (§2)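 Healthy male volunteers, fasted overnight, got one oral dose of BILR 355 in PEG solution with 200 ml water. Ritonavir 100 mg was given 10 h before and again with the dose. Plasma was sampled (EDTA) from predose to 144 h and assayed by validated LC-MS/MS. Cmax and Vz/F came from noncompartmental analysis. Vss/F = CL/F·(MRTp.o. − 1/Ka), with Ka from compartmental modelling.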

[19] = Half life in healthy human at 5 mg, po administered as single dose; assay type: ADME, organism-based; conditions: in vivo
[20] = Tmax in healthy human at 50 mg, po administered as single dose coadministered with 100 mg of ritonavir; assay type: ADME, organism-based; conditions: in vivo
[21] = Apparent volume of distribution in terminal phase in healthy human at 25 mg, po administered as single dose coadministered with 100 mg of ritonavir; assay type: ADME, organism-based; conditions: in vivo, read-out: Vz/F; how it was run: as §2
Homo sapiens [22] = experiment: Toxicity in healthy human assessed as occurrence of fatigue at 5 mg, po administered as single dose coadministered with 100 mg of ritonavir; assay type: organism-based; conditions: in vivo
Homo sapiens [23] = experiment: Toxicity in healthy human assessed as occurrence of nausea at 50 mg, po administered as single dose relative to control; assay type: organism-based; conditions: in vivo
[24] = AUC (0 to last) in healthy human at 50 mg, po administered as single dose coadministered with 100 mg of ritonavir; assay type: ADME, organism-based; parameters: dose 50 mg, time 0 - last, route oral; conditions: plasma; how it was run: as §1
Homo sapiens [25] = experiment: Toxicity in healthy human assessed as occurrence of fatigue at 12.5 mg, po administered as single dose coadministered with 100 mg of ritonavir; assay type: organism-based; conditions: in vivo
Homo sapiens [26] = experiment: Toxicity in healthy human assessed as occurrence of frequent bowel movements at 25 mg, po administered as single dose relative to control; assay type: organism-based; conditions: in vivo
[27] = Drug excretion in healthy human urine assessed as unchanged drug at 50 mg, po administered as single dose by high-pressure liquid chromatography-tandem mass spectrometry/mass spectrometry method; assay type: ADME, organism-based; conditions: read-out: Drug uptake
How it was run: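 Urine was collected by weight after one oral dose of BILR 355 in PEG solution in fasted healthy males. Intervals were predose blank, 0-6, 6-24 and 24-72 h, with the bladder voided before each. Aliquots were stored at −20°C and assayed by LC-MS/MS. fe = amount of unchanged drug excreted (Ae) as a percentage of the administered dose.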

Homo sapiens [28] = experiment: Toxicity in healthy human assessed as occurrence of fatigue at 62.5 mg, po administered as single dose coadministered with 100 mg of ritonavir; assay type: organism-based; conditions: in vivo
Homo sapiens [29] = experiment: Ratio of AUC (0 to infinity) in human at 25 mg, po in presence of 100 mg of ritonavir to AUC (0 to infinity) in human at 25 mg, po; assay type: ADME, organism-based; conditions: in vivo
[30] = Tmax in healthy human at 25 mg, po administered as single dose; assay type: ADME, organism-based; conditions: in vivo
Homo sapiens [31] = experiment: Toxicity in healthy human assessed as occurrence of herpes simplex at 100 mg, po administered as single dose relative to control; assay type: organism-based; conditions: in vivo
Homo sapiens [32] = experiment: Toxicity in healthy human assessed as occurrence of diarrhea at 5 mg, po administered as single dose coadministered with 100 mg of ritonavir; assay type: organism-based; conditions: in vivo
[33] = Half life in healthy human at 25 mg, po administered as single dose coadministered with 100 mg of ritonavir; assay type: ADME, organism-based; conditions: in vivo

Compound `CCN1c2ncc(CCOc3cc[n+]([O-])c4ccccc34)cc2C(=O)N(C)c2cccnc21` [BILR 355] has an Activity (Homo sapiens [1]) of 16.7%, a CL renal [2] of 5.85 mL/min and an AUC(0-t) [3] of 7480 ng·h/mL. For the same compound, the Activity (Homo sapiens [4]) was 0%, the Activity (Homo sapiens [5]) was 0% and the Activity (Homo sapiens [6]) was 0%. The CL renal [7] was 9.85 mL/min, the Ratio (Homo sapiens [8]) was 4.6 and the half-life [9] was 15.9 h. The half-life [10] was 11.9 h, the Activity (Homo sapiens [11]) was 0% and the Vd/F [12] was 1020 L. It also gave an Activity (Homo sapiens [13]) of 0%, a CL renal [14] of 10.2 mL/min and an MRT [15] of 2.23 h. The Tmax [16] was 0.7 h, the AUC(0-inf) [17] was 36.3 ng·h/mL and the Vd/F [18] was 105 L. For the same compound, the half-life [19] was 5.02 h, the Tmax [20] was 0.958 h and the Vd/F [21] was 97.6 L. The Activity (Homo sapiens [22]) was 0%, the Activity (Homo sapiens [23]) was 0% and the AUC(0-t) [24] was 6540 ng·h/mL. The Activity (Homo sapiens [25]) was 0%, the Activity (Homo sapiens [26]) was 0% and the dose excreted [27] was 0.485%. It also gave an Activity (Homo sapiens [28]) of 0%, a Ratio (Homo sapiens [29]) of 31.1 and a Tmax [30] of 0.833 h. For the same compound, the Activity (Homo sapiens [31]) was 0%, the Activity (Homo sapiens [32]) was 0% and the half-life [33] was 11.5 h.
